Test results reported in ChEMBL document CHEMBL4706621, “An attempt to chemically state the cross-talk between monomers of COX homodimers by double/hybrid inhibitors mofezolac-spacer-mofezolac and mofezolac-spacer-arachidonic acid” (Eur J Med Chem, 2021).
pIC50: −log10 of the molar value. One block for each compound: values may come before it.

Legend:
[1] = Selectivity index, ratio of IC50 for human COX-2 to IC50 for ovine COX-1
How it was run: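 Selectivity index is calculated as COX-2 IC50 divided by COX-1 IC50, each taken from the colorimetric TMPD peroxidase assay with arachidonic acid substrate.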

[2] = molecular target: T1, Prostaglandin G/H synthase 1 (Ovis aries, UniProt P05979); experiment: Inhibition of ovine COX-1 assessed as peroxidase activity using arachidonic acid as substrate by colorimetric method
T1 sequence (P05979 whole entry): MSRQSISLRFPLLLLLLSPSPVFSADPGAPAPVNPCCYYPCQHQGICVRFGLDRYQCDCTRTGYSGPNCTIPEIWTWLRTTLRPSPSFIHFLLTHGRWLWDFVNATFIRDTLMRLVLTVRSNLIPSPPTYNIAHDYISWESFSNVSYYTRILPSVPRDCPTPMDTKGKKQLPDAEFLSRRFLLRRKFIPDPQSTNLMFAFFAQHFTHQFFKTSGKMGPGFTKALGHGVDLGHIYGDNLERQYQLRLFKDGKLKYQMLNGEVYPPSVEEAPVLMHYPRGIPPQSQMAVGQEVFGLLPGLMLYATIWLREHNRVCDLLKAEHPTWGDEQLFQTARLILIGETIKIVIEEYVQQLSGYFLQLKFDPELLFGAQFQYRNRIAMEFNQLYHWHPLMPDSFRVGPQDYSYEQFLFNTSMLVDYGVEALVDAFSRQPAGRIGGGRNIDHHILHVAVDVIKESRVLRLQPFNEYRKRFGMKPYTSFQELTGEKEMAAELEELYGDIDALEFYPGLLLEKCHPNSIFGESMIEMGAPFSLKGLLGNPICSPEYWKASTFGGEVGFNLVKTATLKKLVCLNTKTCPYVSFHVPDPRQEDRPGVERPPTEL
How it was run: (§1)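 Colorimetric COX inhibitor screening kit measuring cyclooxygenase peroxidase activity on arachidonic acid substrate, read as oxidized TMPD at 590 nm. Compound stocks are made in DMSO. IC50 is the mean of at least three independent measurements. Percent inhibition is taken at the highest final inhibitor concentration, 50 µM.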

[3] = molecular target: T2, Prostaglandin G/H synthase 2 (Homo sapiens, UniProt P35354); experiment: Inhibition of human COX-2 assessed as peroxidase activity using arachidonic acid as substrate by colorimetric method; how it was run: as §1
T2 sequence (P35354 whole entry): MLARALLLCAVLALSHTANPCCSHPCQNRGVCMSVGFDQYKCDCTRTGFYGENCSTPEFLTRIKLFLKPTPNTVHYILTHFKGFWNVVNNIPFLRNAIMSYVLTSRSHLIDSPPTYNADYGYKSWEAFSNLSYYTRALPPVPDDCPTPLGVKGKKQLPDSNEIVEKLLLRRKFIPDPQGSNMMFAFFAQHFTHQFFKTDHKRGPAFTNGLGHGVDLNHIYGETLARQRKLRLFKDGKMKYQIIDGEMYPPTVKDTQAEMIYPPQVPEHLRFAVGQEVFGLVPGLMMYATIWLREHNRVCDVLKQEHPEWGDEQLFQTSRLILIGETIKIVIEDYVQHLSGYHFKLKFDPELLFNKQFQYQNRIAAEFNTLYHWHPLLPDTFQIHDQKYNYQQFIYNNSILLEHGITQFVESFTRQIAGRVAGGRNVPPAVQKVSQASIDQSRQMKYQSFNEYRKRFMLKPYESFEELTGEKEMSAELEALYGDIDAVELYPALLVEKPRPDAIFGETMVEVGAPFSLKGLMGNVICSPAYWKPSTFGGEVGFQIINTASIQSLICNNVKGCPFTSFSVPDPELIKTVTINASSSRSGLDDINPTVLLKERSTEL

[4] = molecular target: T3, Prostaglandin G/H synthase 1 (Ovis aries) (UniProt P05979); experiment: Inhibition of ovine COX-1 assessed as peroxidase activity using arachidonic acid as substrate at 50 uM by colorimetric method; how it was run: as §1
T3 sequence (whole entry): T1 sequence (P05979 whole entry)

[5] = Hemolytic activity against human erythrocytes assessed as hemolysis incubated for 3 hrs by spectrophotometric analysis relative to control; type: ADME, cell-based, Erythrocyte; settings: read-out: Activity
How it was run: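 Citrated human blood (n=3) centrifuged at 2500 rpm for 15 min. The erythrocyte pellet is washed three times and resuspended in PBS pH 7.4. Compounds are incubated with the erythrocytes for 3 h at 37 °C. After centrifugation, released hemoglobin is read at 540 nm. Controls are 1% DMSO (negative) and 1% Triton X-100 (positive). Below 10% counts as non-hemolytic.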

[6] = Genotoxicity in Salmonella typhimurium TA97 at 10 to 500 uM by AMES test; type: toxicity; settings: salmonella enterica subsp. enterica serovar typhimurium, dose 10-500 µM
How it was run: (§2)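 Ames reverse mutation to histidine prototrophy using S. typhimurium TA97, TA98, TA100 and TA102. Compounds are dissolved in DMSO and tested at 10, 100 and 500 µM.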

Plasma [7] = experiment: Anticoagulant activity in human plasma assessed as prothrombin time at 100 uM; type: functional
How it was run: (§3)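 Human platelet-poor plasma from whole blood (n=3) by differential centrifugation, run on a coagulation analyzer. Compounds at 100 µM incubated with plasma 15 min at room temperature, then 2 min at 37 °C. For aPTT, cephalin is added for 2 min and clotting is started with 0.025 M CaCl2. For PT, PBS is added for 3 min and clotting is started with calcium thromboplastin. Clotting time is read in seconds at 37 °C. Negative control is 1% DMSO; positive control is 100 µM rivaroxaban.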

[8] = Genotoxicity in Salmonella typhimurium TA102 at 10 to 500 uM by AMES test; type: toxicity; settings: salmonella enterica subsp. enterica serovar typhimurium, dose 10-500 µM; how it was run: as §2
Plasma [9] = experiment: Anticoagulant activity in human plasma assessed as activated partial thromboplastin time at 100 uM; type: functional; how it was run: as §3
Plasma [10] = experiment: Antiplatelet activity in human platelet-rich plasma assessed as inhibition of arachidonic acid-induced platelet aggregation by turbidimetric method; type: functional
How it was run: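 Platelet-rich and platelet-poor plasma prepared from human whole blood (n=3) by differential centrifugation. Compounds pre-incubated in PRP for 2 min, then aggregation is induced with 500 µM arachidonic acid and followed turbidimetrically in an aggregometer. IC50 is determined from several concentrations, in triplicate. Acetylsalicylic acid is the positive control; 1% DMSO vehicle is the negative control.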

[11] = Mutagenicity in Escherichia coli PQ37 at 10 to 500 uM by SOS-chromotest; type: toxicity; settings: dose 10-500 µM
How it was run: (§4)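 SOS chromotest spot assay with E. coli PQ35 and PQ37. An overnight culture is diluted in LB and grown at 37 °C to 2×10^8 bacteria/mL. Then 0.1 mL is mixed in top agar and poured on M63 plates. 10 µL of compound in DMSO (10, 100 or 500 µM) is spotted centrally and plates are incubated overnight at 37 °C. A blue ring around the inhibition zone indicates genotoxicity. Run in triplicate with 4-NQO as positive control.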

Vero [12] = experiment: Cytotoxicity against African green monkey Vero cells at 10 uM measured after 48 hrs by MTT assay relative to control; type: cell-based; settings: chlorocebus sabaeus
How it was run: (§5)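 Vero cells grown at 37 °C in 5% CO2 in medium with 10% inactivated FBS. Cells seeded at 3.2×10^4 per well and grown 24 h, then exposed to compounds for 48 h (n = 4). Control is DMEM with 10% FBS and 1% DMSO. MTT (2.5 mg/mL solution) is added for 3 h, formazan is dissolved in DMSO and absorbance is read at 570 nm. Viability is given as % of untreated cells, mean ± SD.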

[13] = Genotoxicity in Salmonella typhimurium TA98 at 10 to 500 uM by AMES test; type: toxicity; settings: salmonella enterica subsp. enterica serovar typhimurium, dose 10-500 µM; how it was run: as §2
Vero [14] = experiment: Cytotoxicity against African green monkey Vero cells at 100 uM measured after 48 hrs by MTT assay relative to control; type: cell-based; settings: chlorocebus sabaeus; how it was run: as §5
[15] = Mutagenicity in Escherichia coli PQ35 at 10 to 500 uM by SOS-chromotest; type: toxicity; settings: dose 10-500 µM; how it was run: as §4
[16] = Genotoxicity in Salmonella typhimurium TA100 at 10 to 500 uM by AMES test; type: toxicity; settings: salmonella enterica subsp. enterica serovar typhimurium, dose 10-500 µM; how it was run: as §2
[17] = molecular target: T4, Prostaglandin G/H synthase 2 (Homo sapiens) (UniProt P35354); experiment: Inhibition of human COX-2 assessed as peroxidase activity using arachidonic acid as substrate at 50 uM by colorimetric method; how it was run: as §1
T4 sequence (whole entry): T2 sequence (P35354 whole entry)

Structure (SMILES): COc1ccc(-c2noc(CC(=O)NCCCCCCNC(=O)Cc3onc(-c4ccc(OC)cc4)c3-c3ccc(OC)cc3)c2-c2ccc(OC)cc2)cc1
Ratio IC50 [1]: > 5.5 | pIC50 [2]: 5.05 | pIC50 [3]: < 4.30 | inhibition [4]: 50%

Structure (SMILES): COc1ccc(-c2noc(CC(=O)NCc3ccc(CNC(=O)Cc4onc(-c5ccc(OC)cc5)c4-c4ccc(OC)cc4)cc3)c2-c2ccc(OC)cc2)cc1
pIC50 [2]: < 4.30 | pIC50 [3]: < 4.30

Structure (SMILES): CCCCC/C=C\C/C=C\C/C=C\C/C=C\CCCC(=O)Nc1ccc(NC(=O)Cc2onc(-c3ccc(OC)cc3)c2-c2ccc(OC)cc2)cc1
hemolysis at 3 h [5]: 0% | PT (Plasma [7]): 15.3 s | pIC50 [2]: 7.30 | APTT (Plasma [9]): 55.6 s | pIC50 (Plasma [10]): 6.21 | Activity (Vero [12]): 93% | Activity (Vero [14]): 79% | pIC50 [3]: < 4.30 | inhibition [4]: 66%

Structure (SMILES): CCCCC/C=C\C/C=C\C/C=C\C/C=C\CCCC(=O)NCCCCNC(=O)Cc1onc(-c2ccc(OC)cc2)c1-c1ccc(OC)cc1
Ratio IC50 [1]: 0.05 | inhibition [17]: 61% | pIC50 [3]: 6.10 | inhibition [4]: 57%

Structure (SMILES): COc1ccc(-c2noc(CC(=O)NCCCCCCCCCCCCNC(=O)Cc3onc(-c4ccc(OC)cc4)c3-c3ccc(OC)cc3)c2-c2ccc(OC)cc2)cc1
Ratio IC50 [1]: > 7 | pIC50 [2]: 5.15 | pIC50 [3]: < 4.30 | inhibition [4]: 40%

Structure (SMILES): COc1ccc(-c2noc(CC(=O)NCCCCN)c2-c2ccc(OC)cc2)cc1
Ratio IC50 [1]: 3.7 | inhibition [17]: 51% | pIC50 [2]: 6.02 | pIC50 [3]: 5.46 | inhibition [4]: 100%

Structure (SMILES): CC(=O)Oc1ccccc1C(=O)O [ASPIRIN]
hemolysis at 3 h [5]: 0% | Activity [6]: Non-Toxic | PT (Plasma [7]): 14.6 s | Activity [8]: Non-Toxic | APTT (Plasma [9]): 50.3 s | pIC50 (Plasma [10]): 5.95 | Activity [11]: Non-Toxic | Activity (Vero [12]): 100% | Activity [13]: Non-Toxic | Activity (Vero [14]): 95% | Activity [15]: Non-Toxic | Activity [16]: Non-Toxic

Further lines, with some results ahead:

Ratio IC50 [1]: > 333 | pIC50 [2]: 6.82 | pIC50 (Plasma [10]): 6.04 | pIC50 [3]: < 4.30 | inhibition [4]: 85%
Structure (SMILES): COc1ccc(-c2noc(CC(=O)Nc3ccc(NC(=O)Cc4onc(-c5ccc(OC)cc5)c4-c4ccc(OC)cc4)cc3)c2-c2ccc(OC)cc2)cc1
hemolysis at 3 h [5]: 0% | Activity [6]: Non-Toxic | PT (Plasma [7]): 15.5 s | Activity [8]: Non-Toxic | APTT (Plasma [9]): 47.5 s | Activity [11]: Non-Toxic | Activity (Vero [12]): 98% | Activity [13]: Non-Toxic | Activity (Vero [14]): 97% | Activity [15]: Non-Toxic | Activity [16]: Non-Toxic

pIC50 (Plasma [10]): 6.35
Structure (SMILES): COc1ccc(-c2noc(CC(=O)O)c2-c2ccc(OC)cc2)cc1 [MOFEZOLAC]
hemolysis at 3 h [5]: 0% | Activity [6]: Non-Toxic | PT (Plasma [7]): 14.2 s | Activity [8]: Non-Toxic | APTT (Plasma [9]): 50.8 s | Activity [11]: Non-Toxic | Activity (Vero [12]): 97% | Activity [13]: Non-Toxic | Activity (Vero [14]): 91% | Activity [15]: Non-Toxic | Activity [16]: Non-Toxic

Ratio IC50 [1]: 9 | inhibition [17]: 45% | pIC50 [2]: 7.89 | pIC50 [3]: 6.92 | inhibition [4]: 75%
Structure (SMILES): COc1ccc(-c2noc(CC(=O)NCCNC(=O)Cc3onc(-c4ccc(OC)cc4)c3-c3ccc(OC)cc3)c2-c2ccc(OC)cc2)cc1

Ratio IC50 [1]: > 9 | pIC50 [2]: 5.26 | pIC50 [3]: < 4.30 | inhibition [4]: 74%
Structure (SMILES): COc1ccc(-c2noc(CC(=O)NCCCCNC(=O)Cc3onc(-c4ccc(OC)cc4)c3-c3ccc(OC)cc3)c2-c2ccc(OC)cc2)cc1

Ratio IC50 [1]: 0.02 | inhibition [17]: 79% | pIC50 [2]: 4.62 | pIC50 [3]: 6.30 | inhibition [4]: 74%
Structure (SMILES): COc1ccc(-c2noc(CC(=O)Nc3ccc(N)cc3)c2-c2ccc(OC)cc2)cc1

Ratio IC50 [1]: 4 | inhibition [17]: 71% | pIC50 [2]: 7.12 | pIC50 [3]: 6.52 | inhibition [4]: 85%
Structure (SMILES): COc1ccc(-c2noc(CC(=O)Nc3ccc(-c4ccc(N)cc4)cc3)c2-c2ccc(OC)cc2)cc1
